From paper PMC5295499 (Bioorganic & medicinal chemistry letters, 2016)
“Also recorded” adds a separate entry of the source. Values belong to the compound of their own block, whether it stands above or below them.

Assays:
[1] = test system: MDM2-Luc exon-skipping reporter; assay: MDM2-Luc triple exon-skipping luciferase reporter assay; type: cell-based
Summary of the method: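 Stable cell line expressing the triple exon-skipping luciferase construct. Exon skipping induced by SF3B1-targeted splicing modulators switches on luciferase, so luminescence is the read-out. The assay was used to screen a library of 830 known drugs and 4359 bioactive compounds.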

Src(1-530) = Src(1-530) (Homo sapiens, UniProt P12931); assay: Kinase profiling screen, Src; type: biochemical; conditions: 1 μM, in duplicate
Flt3 = biological target: T1, Flt3 (Homo sapiens, UniProt P36888); assay: Kinase profiling screen, Flt3; type: biochemical; conditions: 1 μM, in duplicate
T1 sequence (P36888 27-993): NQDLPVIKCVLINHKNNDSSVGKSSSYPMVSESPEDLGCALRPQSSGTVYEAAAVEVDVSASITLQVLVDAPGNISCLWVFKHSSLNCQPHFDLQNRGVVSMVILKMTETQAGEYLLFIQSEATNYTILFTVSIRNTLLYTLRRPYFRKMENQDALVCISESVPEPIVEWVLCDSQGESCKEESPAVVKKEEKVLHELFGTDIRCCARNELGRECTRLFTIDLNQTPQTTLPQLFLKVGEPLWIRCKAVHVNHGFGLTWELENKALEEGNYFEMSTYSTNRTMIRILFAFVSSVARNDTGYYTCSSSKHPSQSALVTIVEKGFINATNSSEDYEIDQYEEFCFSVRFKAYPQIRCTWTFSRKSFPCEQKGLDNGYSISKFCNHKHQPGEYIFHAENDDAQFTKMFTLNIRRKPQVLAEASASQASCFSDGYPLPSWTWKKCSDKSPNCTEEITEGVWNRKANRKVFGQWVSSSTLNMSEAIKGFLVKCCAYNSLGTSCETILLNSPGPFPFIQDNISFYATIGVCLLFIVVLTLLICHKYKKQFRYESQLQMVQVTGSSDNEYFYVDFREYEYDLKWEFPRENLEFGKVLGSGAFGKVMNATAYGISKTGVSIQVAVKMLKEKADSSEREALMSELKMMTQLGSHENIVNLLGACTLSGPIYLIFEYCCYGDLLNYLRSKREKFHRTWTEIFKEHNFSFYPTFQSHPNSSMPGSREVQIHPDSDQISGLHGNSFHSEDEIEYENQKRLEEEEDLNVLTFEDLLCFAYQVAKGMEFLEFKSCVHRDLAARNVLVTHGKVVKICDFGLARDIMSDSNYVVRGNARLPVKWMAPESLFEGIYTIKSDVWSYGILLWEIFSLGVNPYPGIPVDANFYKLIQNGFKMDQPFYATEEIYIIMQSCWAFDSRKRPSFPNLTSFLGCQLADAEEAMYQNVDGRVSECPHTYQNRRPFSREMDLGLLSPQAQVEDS

CLK1 = CLK1 (Homo sapiens, UniProt P49759); assay: CLK1 biochemical enzyme inhibition; conditions: screened for CLK1 activity, data not shown
Solubility = type: physicochemical; conditions: data not shown
Plk1 = Plk1 (Homo sapiens, UniProt P53350); assay: Kinase profiling screen, Plk1; type: biochemical; conditions: 1 μM, in duplicate
CDK4 = CDK4 (Homo sapiens, UniProt P11802); assay: CDK4 biochemical enzyme inhibition; conditions: read-out: CDK4 IC50
CLK2 = CLK2 (Homo sapiens, UniProt P49760); assay: CLK2 biochemical enzyme inhibition; conditions: 20 versus its enantiomer 21
Sequence of CLK2 (P49760 whole entry): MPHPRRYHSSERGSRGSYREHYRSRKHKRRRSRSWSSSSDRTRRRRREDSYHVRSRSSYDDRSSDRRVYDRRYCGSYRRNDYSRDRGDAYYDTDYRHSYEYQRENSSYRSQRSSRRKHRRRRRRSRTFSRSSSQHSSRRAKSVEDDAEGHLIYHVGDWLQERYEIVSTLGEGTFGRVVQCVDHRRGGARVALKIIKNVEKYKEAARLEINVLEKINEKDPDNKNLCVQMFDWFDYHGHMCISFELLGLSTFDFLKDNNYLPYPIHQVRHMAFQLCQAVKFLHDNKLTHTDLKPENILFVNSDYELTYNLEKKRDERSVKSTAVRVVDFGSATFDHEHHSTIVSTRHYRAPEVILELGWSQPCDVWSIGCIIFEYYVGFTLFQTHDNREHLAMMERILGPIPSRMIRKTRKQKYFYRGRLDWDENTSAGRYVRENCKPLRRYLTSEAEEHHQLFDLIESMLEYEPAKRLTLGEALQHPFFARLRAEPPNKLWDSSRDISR

Sequence of Src(1-530) (P12931 1-530): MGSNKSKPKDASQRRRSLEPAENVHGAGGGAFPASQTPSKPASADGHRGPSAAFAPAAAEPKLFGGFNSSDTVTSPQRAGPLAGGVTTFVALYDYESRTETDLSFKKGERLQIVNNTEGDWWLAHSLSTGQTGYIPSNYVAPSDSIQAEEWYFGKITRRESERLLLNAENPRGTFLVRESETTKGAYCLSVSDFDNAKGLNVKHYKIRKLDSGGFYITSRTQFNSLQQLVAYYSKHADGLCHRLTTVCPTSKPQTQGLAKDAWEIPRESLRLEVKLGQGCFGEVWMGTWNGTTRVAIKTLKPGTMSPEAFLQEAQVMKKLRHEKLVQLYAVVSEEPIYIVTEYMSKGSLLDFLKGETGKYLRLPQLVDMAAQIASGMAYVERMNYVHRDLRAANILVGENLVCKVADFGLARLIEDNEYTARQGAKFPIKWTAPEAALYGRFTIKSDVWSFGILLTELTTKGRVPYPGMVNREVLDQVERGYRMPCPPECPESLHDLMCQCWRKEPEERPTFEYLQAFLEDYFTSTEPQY
Sequence of CLK1 (P49759 whole entry): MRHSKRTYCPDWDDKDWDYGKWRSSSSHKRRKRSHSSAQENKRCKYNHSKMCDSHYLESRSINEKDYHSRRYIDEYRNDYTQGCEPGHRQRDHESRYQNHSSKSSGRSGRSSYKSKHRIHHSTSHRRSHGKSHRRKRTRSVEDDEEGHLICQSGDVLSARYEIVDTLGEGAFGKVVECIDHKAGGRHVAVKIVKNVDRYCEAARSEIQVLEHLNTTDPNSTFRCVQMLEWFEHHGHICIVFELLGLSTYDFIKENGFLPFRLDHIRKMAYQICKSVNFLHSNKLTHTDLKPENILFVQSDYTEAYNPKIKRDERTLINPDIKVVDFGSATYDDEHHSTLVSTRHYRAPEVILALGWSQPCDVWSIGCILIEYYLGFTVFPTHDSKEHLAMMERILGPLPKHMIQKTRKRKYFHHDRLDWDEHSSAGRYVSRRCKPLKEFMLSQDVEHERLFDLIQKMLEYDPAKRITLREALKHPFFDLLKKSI
Sequence of CDK4 (P11802 whole entry): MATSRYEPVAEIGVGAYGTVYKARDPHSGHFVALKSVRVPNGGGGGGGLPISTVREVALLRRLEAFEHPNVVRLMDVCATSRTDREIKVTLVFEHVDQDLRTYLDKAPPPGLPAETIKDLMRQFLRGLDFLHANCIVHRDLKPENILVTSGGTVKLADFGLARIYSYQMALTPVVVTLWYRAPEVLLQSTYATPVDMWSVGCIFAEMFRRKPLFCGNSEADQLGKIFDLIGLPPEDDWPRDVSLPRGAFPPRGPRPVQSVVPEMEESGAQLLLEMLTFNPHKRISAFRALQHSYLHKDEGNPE
Sequence of CDK4 (P30281 whole entry partner): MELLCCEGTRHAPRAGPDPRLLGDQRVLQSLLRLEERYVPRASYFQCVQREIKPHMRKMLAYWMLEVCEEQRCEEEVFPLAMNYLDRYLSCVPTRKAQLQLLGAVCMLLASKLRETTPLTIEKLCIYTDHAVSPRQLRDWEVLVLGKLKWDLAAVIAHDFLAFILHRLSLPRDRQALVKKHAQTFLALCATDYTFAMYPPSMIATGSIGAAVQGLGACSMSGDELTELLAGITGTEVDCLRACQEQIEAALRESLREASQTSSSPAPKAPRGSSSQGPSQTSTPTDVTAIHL
Sequence of Plk1 (P53350 whole entry): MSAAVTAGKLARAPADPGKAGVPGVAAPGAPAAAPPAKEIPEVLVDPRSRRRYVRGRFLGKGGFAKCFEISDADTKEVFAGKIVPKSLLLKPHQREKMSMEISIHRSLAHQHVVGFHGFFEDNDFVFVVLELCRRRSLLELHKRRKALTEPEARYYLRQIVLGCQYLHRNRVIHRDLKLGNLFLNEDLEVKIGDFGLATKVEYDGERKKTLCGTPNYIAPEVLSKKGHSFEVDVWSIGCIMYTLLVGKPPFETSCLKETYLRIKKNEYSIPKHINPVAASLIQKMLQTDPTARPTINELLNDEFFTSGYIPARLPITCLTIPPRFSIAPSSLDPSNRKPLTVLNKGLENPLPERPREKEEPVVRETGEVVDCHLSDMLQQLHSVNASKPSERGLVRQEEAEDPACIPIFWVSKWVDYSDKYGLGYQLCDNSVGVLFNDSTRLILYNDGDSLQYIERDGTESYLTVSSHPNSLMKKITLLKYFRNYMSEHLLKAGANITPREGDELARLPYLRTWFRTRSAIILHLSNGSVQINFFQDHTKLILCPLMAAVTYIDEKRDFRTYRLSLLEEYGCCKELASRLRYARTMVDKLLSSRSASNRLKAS

- activity in the MDM2-Luc assay [1]: strong luciferase response
- off-target activity against Src(1-530) (Src(1-530)): some significant off-target activity
- off-target activity against Flt3 (Flt3): some significant off-target activity
SMILES: CC(C)n1cnc2c(Nc3cccc(Cl)c3)nc(N[C@@H]3CCCC[C@@H]3N)nc21 [Compound 9]

- activity in the MDM2-Luc assay [1]: strong luciferase response
SMILES: CC(C)n1cnc2c(Nc3cccc(Cl)c3)nc(N[C@H]3CCCC[C@H]3N)nc21 [Compound 10]

- activity in the MDM2-Luc assay at 10 μM [1]: completely abrogated all activity
SMILES: CCn1cnc2c(Nc3cccc(Cl)c3)nc(N[C@@H]3CCCC[C@@H]3NC(C)=O)nc21 [Compound 12]

- off-target activity against Plk1 (Plk1): off-target activity
- off-target activity against Src(1-530) (Src(1-530)): off-target activity
- off-target activity against Flt3 (Flt3): off-target activity
SMILES: CC(C)n1cnc2c(Nc3cc(N)cc(Cl)c3)nc(N[C@@H]3CCCC[C@@H]3N)nc21 [Compound 14]
- activity in the MDM2-Luc assay [1]: strong MDM2-Luc activity; also recorded: strong luciferase response

- IC50 (CDK4): 611 nM
SMILES: CC(=O)Nc1cc(Cl)cc(Nc2nc(N[C@@H]3CCCC[C@@H]3N)nc3c2ncn3C(C)C)c1 [Compound 18]

- potency difference between enantiomers for CLK2 (CLK2): > 10 fold
SMILES: CC(C)n1cnc2c(Nc3cc(N)cc(Cl)c3)nc(N[C@H]3CCCC[C@@H]3N)nc21 [Compound 20]

Continued, compound first:

SMILES: CC(C)n1ccc2c(Nc3cccc(Cl)c3)nc(N[C@H]3CCCC[C@H]3N)nc21 [Compound 11]
- activity in the MDM2-Luc assay at 10 μM [1]: completely abrogated all activity

SMILES: COCCNc1nc(Nc2cccc(Cl)c2)c2ncn(C(C)C)c2n1 [Compound 13]
- activity in the CLK assay (CLK1): active
- activity in the MDM2-Luc assay [1]: dramatically reduced activity
- solubility (Solubility): very poor solubility

SMILES: CC(=O)Nc1cc(Cl)cc(Nc2nc(N[C@@H]3CCCC[C@@H]3N)nc3c2ncn3C(C)C)c1 [Compound 15]
- activity in the MDM2-Luc assay [1]: strong MDM2-Luc activity; also recorded: strong luciferase response

SMILES: COC(=O)c1c(/C(C#N)=C\N)c2ccc(Cl)c(Cl)c2n1C [KH-CB19, reference compound]
- activity in the MDM2-Luc assay [1]: modest activity; also recorded: barely passes the minimal hit criteria

SMILES: COc1ccc2c(C)nc(Nc3nc(C)c(C)c(O)n3)nc2c1 [Madrasin, reference compound]
- activity in the MDM2-Luc assay at 10 μM [1]: neither compound showed significant activity
